From ChEMBL document CHEMBL1938334, “Quinoline tricyclic derivatives. Design, synthesis and evaluation of the antiviral activity of three new classes of RNA-dependent RNA polymerase inhibitors” (Bioorg Med Chem, 2011)

Tested on: Vesicular stomatitis Indiana virus
Test: Antiviral activity against clinical isolate Vesicular stomatitis Indiana virus infected in african green monkey Vero 76 cells assessed as reduction of virus-induced plaque formation after 2 days using crystal violet staining
Assay type: functional, organism-based
Conditions: 48 h
With `N#CCn1nnc2cc3cccnc3c(Cl)c21` the EC50 was > 100 µM. With `Oc1ccnc2c(Cl)c3[nH]c(-c4ccccc4)nc3cc12` the EC50 was > 100 µM. With `COc1ccccc1-c1nc2cc3cccnc3cc2[nH]1` the EC50 was > 75 µM. With `CC(C)c1nc2cc3cccnc3c(Cl)c2[nH]c1=O` the EC50 was 62 µM. In the case of `Clc1c2ncccc2cc2nc(-c3ccccc3)c(-c3ccccc3)nc12`, the EC50 is reported as > 100 µM.

Tested on: not listed separately
Test: Cytotoxicity against african green monkey Vero 76 cells after 48 to 96 hrs by crystal violet staining
Assay type: cell-based
Conditions: chlorocebus sabaeus
Procedure, shortened: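 Vero-76 cells were seeded at 4×10^5 cells/mL in D-MEM with L-glutamine, kanamycin and 10% FBS, then exposed to serial compound dilutions at 37 °C, 5% CO2 for 48–96 h. Viability was read by crystal violet staining. 50% cytotoxic concentration by linear regression relative to untreated controls; mean of three independent determinations.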
For `N#CCn1nnc2cc3cccnc3c(Cl)c21`, the CC50 was > 100 µM. With `Oc1ccnc2c(Cl)c3[nH]c(-c4ccccc4)nc3cc12` the CC50 was > 100 µM. `COc1ccccc1-c1nc2cc3cccnc3cc2[nH]1` showed a CC50 of 75 µM. In the case of `CC(C)c1nc2cc3cccnc3c(Cl)c2[nH]c1=O`, the CC50 is reported as > 100 µM. With `Clc1c2ncccc2cc2nc(-c3ccccc3)c(-c3ccccc3)nc12` the CC50 was > 100 µM.

Tested on: Yellow fever virus
Test: Antiviral activity against Yellow fever virus 17D Stamaril Pasteur J07B01 infected in hamster BHK21 cells assessed as inhibition of virus-induced cytopathogenicity after 3 to 4 days by MTT assay
Assay type: functional, cell-based
Conditions: Stamaril Pasteur J07B01, BHK-21
Procedure, shortened: (§1)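 Host cells were seeded in 96-well plates at 3×10^4 cells/well (MDBK) or 5×10^4 cells/well (BHK-21) and grown to confluent monolayers overnight. They were infected at m.o.i. 0.01 in maintenance MEM with 0.5% inactivated FBS. Serial compound dilutions were added after 1 h. Viability was read by MTT after 3–4 days at 37 °C. EC50 was taken by linear regression against untreated controls. Mean of three determinations.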
For `N#CCn1nnc2cc3cccnc3c(Cl)c21`, the EC50 was > 100 µM. For `Oc1ccnc2c(Cl)c3[nH]c(-c4ccccc4)nc3cc12`, the EC50 was > 75 µM. For `COc1ccccc1-c1nc2cc3cccnc3cc2[nH]1`, the EC50 was > 32 µM. With `CC(C)c1nc2cc3cccnc3c(Cl)c2[nH]c1=O` the EC50 was > 100 µM. In the case of `Clc1c2ncccc2cc2nc(-c3ccccc3)c(-c3ccccc3)nc12`, the EC50 is reported as > 100 µM.

Tested on: Reovirus sp.
Test: Antiviral activity against Reovirus type-1 3651 infected in hamster BHK21 cells assessed as inhibition of virus-induced cytopathogenicity after 3 to 4 days by MTT assay
Assay type: functional, organism-based
Conditions: Reovirus sp., 3651, BHK-21
Procedure, shortened: as §1
For `N#CCn1nnc2cc3cccnc3c(Cl)c21`, the EC50 was > 100 µM. With `Oc1ccnc2c(Cl)c3[nH]c(-c4ccccc4)nc3cc12` the EC50 was > 75 µM. In the case of `COc1ccccc1-c1nc2cc3cccnc3cc2[nH]1`, the EC50 is reported as > 32 µM. With `CC(C)c1nc2cc3cccnc3c(Cl)c2[nH]c1=O` the EC50 was 47 µM. In the case of `Clc1c2ncccc2cc2nc(-c3ccccc3)c(-c3ccccc3)nc12`, the EC50 is reported as > 100 µM.

Tested on: not listed separately
Test: Antiviral activity against Vaccinia virus Lister Elstree infected in african green monkey Vero 76 cells assessed as reduction of virus-induced plaque formation after 3 days using crystal violet staining
Assay type: functional, cell-based
Conditions: 72 h
For `N#CCn1nnc2cc3cccnc3c(Cl)c21`, the EC50 was > 100 µM. In the case of `Oc1ccnc2c(Cl)c3[nH]c(-c4ccccc4)nc3cc12`, the EC50 is reported as > 100 µM. With `COc1ccccc1-c1nc2cc3cccnc3cc2[nH]1` the EC50 was > 75 µM. In the case of `CC(C)c1nc2cc3cccnc3c(Cl)c2[nH]c1=O`, the EC50 is reported as > 100 µM. In the case of `Clc1c2ncccc2cc2nc(-c3ccccc3)c(-c3ccccc3)nc12`, the EC50 is reported as > 100 µM.

Tested on: not listed separately
Test: Cytotoxicity against BHK21 cells after 48 to 96 hrs by MTT assay
Assay type: cell-based, Mesocricetus auratus, BHK-21
Conditions: hamster
Procedure, shortened: (§2)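 MDBK seeded at 6×10^5 and BHK at 1×10^6 cells/mL in MEM-Earle's with L-glutamine, 1 mM pyruvate, kanamycin, plus 10% horse serum (MDBK) or 10% FBS (BHK). Cells were grown at 37 °C, 5% CO2 with serial compound dilutions (DMSO stocks diluted in medium). Viability by MTT after 48–96 h. CC50 was taken by linear regression versus untreated controls; three independent determinations.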
With `N#CCn1nnc2cc3cccnc3c(Cl)c21` the CC50 was > 100 µM. In the case of `Oc1ccnc2c(Cl)c3[nH]c(-c4ccccc4)nc3cc12`, the CC50 is reported as 75 µM. With `COc1ccccc1-c1nc2cc3cccnc3cc2[nH]1` the CC50 was 32 µM. In the case of `CC(C)c1nc2cc3cccnc3c(Cl)c2[nH]c1=O`, the CC50 is reported as > 100 µM. In the case of `Clc1c2ncccc2cc2nc(-c3ccccc3)c(-c3ccccc3)nc12`, the CC50 is reported as > 100 µM.

Tested on: Coxsackievirus B5
Test: Antiviral activity against Human coxsackievirus B5 Ohio-1 infected in african green monkey Vero 76 cells assessed as reduction of virus-induced plaque formation after 3 days using crystal violet staining
Assay type: functional, organism-based
Conditions: Enterovirus B, Ohio-1, Vero, 72 h
For `N#CCn1nnc2cc3cccnc3c(Cl)c21`, the EC50 was > 100 µM. For `Oc1ccnc2c(Cl)c3[nH]c(-c4ccccc4)nc3cc12`, the EC50 was > 100 µM. With `COc1ccccc1-c1nc2cc3cccnc3cc2[nH]1` the EC50 was 47 µM. For `CC(C)c1nc2cc3cccnc3c(Cl)c2[nH]c1=O`, the EC50 was > 100 µM. With `Clc1c2ncccc2cc2nc(-c3ccccc3)c(-c3ccccc3)nc12` the EC50 was > 100 µM.

Tested on: not listed separately
Test: Antiviral activity against Bovine viral diarrhea virus 1-NADL infected in MDBK cells assessed as inhibition of virus-induced cytopathogenicity after 3 to 4 days by MTT assay
Assay type: functional, cell-based
Conditions: Bovine viral diarrhea virus isolates and strains
Procedure, shortened: as §1
With `N#CCn1nnc2cc3cccnc3c(Cl)c21` the EC50 was 100 µM. With `Oc1ccnc2c(Cl)c3[nH]c(-c4ccccc4)nc3cc12` the EC50 was > 100 µM. For `COc1ccccc1-c1nc2cc3cccnc3cc2[nH]1`, the EC50 was ≥ 11 µM. `CC(C)c1nc2cc3cccnc3c(Cl)c2[nH]c1=O` showed an EC50 of 5 µM. For `Clc1c2ncccc2cc2nc(-c3ccccc3)c(-c3ccccc3)nc12`, the EC50 was > 100 µM.

Tested on: Human orthopneumovirus
Test: Antiviral activity against Human respiratory syncytial virus A2 infected in african green monkey Vero 76 cells assessed as reduction of virus-induced plaque formation after 5 days using crystal violet staining
Assay type: functional, organism-based
Conditions: 120 h
With `N#CCn1nnc2cc3cccnc3c(Cl)c21` the EC50 was > 100 µM. With `Oc1ccnc2c(Cl)c3[nH]c(-c4ccccc4)nc3cc12` the EC50 was > 100 µM. In the case of `COc1ccccc1-c1nc2cc3cccnc3cc2[nH]1`, the EC50 is reported as > 75 µM. For `CC(C)c1nc2cc3cccnc3c(Cl)c2[nH]c1=O`, the EC50 was 38 µM. With `Clc1c2ncccc2cc2nc(-c3ccccc3)c(-c3ccccc3)nc12` the EC50 was > 100 µM.

Tested on: not listed separately
Test: Cytotoxicity against MDBK cells after 48 to 96 hrs by MTT assay
Assay type: cell-based, Bos taurus
Conditions: cattle
Procedure, shortened: as §2
In the case of `N#CCn1nnc2cc3cccnc3c(Cl)c21`, the CC50 is reported as > 100 µM. With `Oc1ccnc2c(Cl)c3[nH]c(-c4ccccc4)nc3cc12` the CC50 was > 100 µM. `COc1ccccc1-c1nc2cc3cccnc3cc2[nH]1` gave a CC50 of 11 µM. `CC(C)c1nc2cc3cccnc3c(Cl)c2[nH]c1=O` showed a CC50 of 100 µM. In the case of `Clc1c2ncccc2cc2nc(-c3ccccc3)c(-c3ccccc3)nc12`, the CC50 is reported as > 100 µM.

Tested on: Poliovirus 1
Test: Antiviral activity against Human poliovirus 1 strain Sabin Chat infected in african green monkey Vero 76 cells assessed as virus-induced reduction of plaque formation after 2 days using crystal violet staining
Assay type: functional, cell-based
Conditions: Enterovirus C, 48 h
In the case of `N#CCn1nnc2cc3cccnc3c(Cl)c21`, the EC50 is reported as > 100 µM. In the case of `Oc1ccnc2c(Cl)c3[nH]c(-c4ccccc4)nc3cc12`, the EC50 is reported as > 100 µM. In the case of `COc1ccccc1-c1nc2cc3cccnc3cc2[nH]1`, the EC50 is reported as > 75 µM. For `CC(C)c1nc2cc3cccnc3c(Cl)c2[nH]c1=O`, the EC50 was > 100 µM. In the case of `Clc1c2ncccc2cc2nc(-c3ccccc3)c(-c3ccccc3)nc12`, the EC50 is reported as > 100 µM.

Tested on: Human alphaherpesvirus 1
Test: Antiviral activity against Human herpesvirus 1 strain KOS infected in african green monkey Vero 76 cells assessed as reduction of virus-induced plaque formation after 3 days using crystal violet staining
Assay type: functional, organism-based
Conditions: Human alphaherpesvirus 1, KOS, 72 h
With `N#CCn1nnc2cc3cccnc3c(Cl)c21` the EC50 was > 100 µM. In the case of `Oc1ccnc2c(Cl)c3[nH]c(-c4ccccc4)nc3cc12`, the EC50 is reported as > 100 µM. For `COc1ccccc1-c1nc2cc3cccnc3cc2[nH]1`, the EC50 was > 75 µM. In the case of `CC(C)c1nc2cc3cccnc3c(Cl)c2[nH]c1=O`, the EC50 is reported as > 100 µM. For `Clc1c2ncccc2cc2nc(-c3ccccc3)c(-c3ccccc3)nc12`, the EC50 was > 100 µM.

Tested on: not listed separately
Test: Cytotoxicity against human MT4 cells after 96 hrs by MTT assay
Assay type: cell-based
Conditions: not given
Procedure, shortened: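 Exponentially growing MT-4 cells seeded at 1×10^5 cells/mL in RPMI-1640 with 10% FBS, penicillin and streptomycin. Incubated with serial compound dilutions at 37 °C, 5% CO2 for 96 h; viability by MTT. CC50 by linear regression relative to untreated controls; mean of three independent determinations.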
Work on `N#CCn1nnc2cc3cccnc3c(Cl)c21` yielded a CC50 at 96 h of 100 µM. In the case of `Oc1ccnc2c(Cl)c3[nH]c(-c4ccccc4)nc3cc12`, the CC50 at 96 h is reported as > 100 µM. In the case of `COc1ccccc1-c1nc2cc3cccnc3cc2[nH]1`, the CC50 at 96 h is reported as 14 µM. `CC(C)c1nc2cc3cccnc3c(Cl)c2[nH]c1=O` showed a CC50 at 96 h of 48 µM. For `Clc1c2ncccc2cc2nc(-c3ccccc3)c(-c3ccccc3)nc12`, the CC50 at 96 h was > 100 µM.

Tested on: Human immunodeficiency virus 1
Test: Antiviral activity against HIV1 3B infected in human MT4 cells assessed as inhibition of virus-induced cytopathogenicity after 4 days by MTT assay
Assay type: functional, organism-based
Conditions: Human immunodeficiency virus 1, 3B, MT4, 96 h
Procedure, shortened: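 MT-4 cells (1×10^4 per well) were infected with HIV-1 IIIB at 100 CCID50, m.o.i. 0.01, together with serial compound dilutions. Viability was read by MTT after 4 days at 37 °C. EC50 was taken by linear regression versus untreated controls. Mean of three determinations.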
For `N#CCn1nnc2cc3cccnc3c(Cl)c21`, the EC50 was > 100 µM. With `Oc1ccnc2c(Cl)c3[nH]c(-c4ccccc4)nc3cc12` the EC50 was > 100 µM. In the case of `COc1ccccc1-c1nc2cc3cccnc3cc2[nH]1`, the EC50 is reported as > 14 µM. For `CC(C)c1nc2cc3cccnc3c(Cl)c2[nH]c1=O`, the EC50 was > 48 µM. With `Clc1c2ncccc2cc2nc(-c3ccccc3)c(-c3ccccc3)nc12` the EC50 was > 100 µM.
